Measured values from different studies.
Lines come from different studies, so protocols differ.
Target: Interleukin-1 receptor-associated kinase 1 (IRAK1, Homo sapiens, UniProt P51617)

For `CC(C)(O)[C@H]1CC[C@H](Nc2ccc3ncc(-c4cccc(C(F)(F)F)c4)n3n2)CC1`, the remaining activity was 87.1% (enzyme activity; inhibitor; 1 µM).
For `COc1ccc2c(c1)O[C@H](c1ccc(OC)c(OC)c1)C[C@@H]2NC(=O)C1(c2ccc3c(c2)OC(F)(F)O3)CC1`, the remaining binding was 93% (cell-free assay; competition with immobilised ligand; 1 µM).
With `CNC(=O)c1cc(Oc2ccc(NC(=O)Nc3ccc(Cl)c(C(F)(F)F)c3)cc2)ccn1` the inhibition was -4% (enzyme activity; inhibitor; 0.3 µM).
The activity vs control of `Cc1cc(NC(=O)c2cccc3cc(-c4cccc5[nH]nc(N)c45)ccc23)ccc1F` is reported as 100% (enzyme activity; inhibitor; 0.1 µM).
For `C[C@@H](c1cccc(C#N)c1)n1cc(Cl)cc(C(N)=O)c1=N`, the remaining binding was 76% (cell-free assay; competition with immobilised ligand; 1 µM).
For `O=C(Nc1cnn(-c2csc(C(=O)NC3COC3)c2)c1)Nc1ccccc1Cl`, the remaining activity was 112% (enzyme activity; inhibitor; 5 µM).
`COc1cccc2c(NCc3ccccc3)nc(-n3c(N)nc4ccccc43)nc12` gave an inhibition of -2.2% (target engagement in cells; inhibitor; chemoproteomics; 20 mM).
With `CC(C)(C)c1nc(-c2cccc(NS(=O)(=O)c3c(F)cccc3F)c2F)c(-c2ccnc(N)n2)s1` the remaining activity was 84% (enzyme activity; inhibitor; radiometric; 1 µM).
For `CNC(=O)Nc1ccc2c(c1)CC[C@@]21OC(=O)N(CC(=O)N(Cc2ccc(F)cc2)[C@@H](C)C(F)(F)F)C1=O`, the remaining binding was 71% (cell-free assay; competition with immobilised ligand; 1 µM).
For `Oc1cccc(-c2nc(N3CCOCC3)c3oc4ncccc4c3n2)c1`, the remaining signal was 84.2% (cell-free assay; 0.5 µM).
`CC(=O)N1CCC(c2ccc(C(=O)NC3=NCCN3)cc2C(F)(F)F)CC1` has a remaining binding of 78% (cell-free assay; competition with immobilised ligand; 1 µM).
`Cc1ccc(Nc2nccc(N(C)c3ccc4c(C)n(C)nc4c3)n2)cc1S(N)(=O)=O` has an inhibition of 25% (enzyme activity; inhibitor; 10 µM).
`FC(F)(F)Oc1cccc(-c2cnc3ccc(-c4ccncc4)nn23)c1` gave an activity vs control of 24% (enzyme activity; inhibitor; radiometric; 5 µM).
The remaining binding of `CNC(=O)Nc1ccc2c(c1)[C@@]1(CC2)OC(=O)N(CC(=O)N(Cc2ccc(F)cc2)[C@@H](C)C(F)(F)F)C1=O` is reported as 88% (cell-free assay; competition with immobilised ligand; 1 µM).
With `C=CC(=O)Nc1cc(Nc2nccc(Nc3cc(Cl)c(F)cc3C(C)(C)O)n2)c(OC)cc1N1CC[C@@H](N(C)C)C1` the inhibition was 11% (enzyme activity; inhibitor; 1 µM).
For `O=C(Nc1ccc(Oc2ccc(F)cc2)cc1)N1CCc2ncccc2[C@H]1c1ccc(F)cc1`, the remaining binding was 88% (cell-free assay; competition with immobilised ligand; 1 µM).
For `O=C1Nc2ccc(Cl)cc2C1=Cc1cc(Cl)c(O)c(Cl)c1`, the remaining signal was 95.4% (cell-free assay; 0.5 µM).
`COc1cc(Cl)c(C(=O)N[C@@H](CN[C@H]2CC[C@@H](N)CC2)Cc2ccc(C#N)cc2)cc1-c1ccc(CN[C@H](C)c2ccc(C)cc2)o1` gave a remaining activity of 97% (enzyme activity; inhibitor; 1 µM).
`CN1CC(Oc2cnc(C#N)cc2-c2ccn3nc(NC(=O)C4CC4)cc3c2)C1` gave an inhibition of 38% (enzyme activity; inhibitor; 1 µM).
`CN(C)C1CCN(CC#Cc2nn(C3CCCC3)c3nc(NCc4ccccc4)ncc23)C1` (centres unmarked) gave an inhibition of 13% (enzyme activity; inhibitor; FRET; 1 µM).
